Drawing on the array DNA melting data of Ke et al. (doi:10.1101/2024.01.08.574731), this text covers Tm and folding enthalpy for 73 sequences.

Data set [1] can be described thus: melting temperature; fluorescence melt of hairpins on a sequencing array, two-state fit, raised by 9.35 °C to match UV melts. To be noted: sodium 0.088 M. An outline of the steps: (§1)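 Folding enthalpy and melting temperature were estimated with bootstrapped two-state fits and combined across four replicates by inverse-variance weighting, with fitted temperatures raised by 9.35 °C to match UV melts. The data were Cy3 fluorescence of library hairpins, with annealed Cy3 and quencher oligos, on a sequenced MiSeq flow cell in 50 mM Na-HEPES pH 8.0, 25 mM NaCl, imaged in 2.5 °C steps up to 60 °C and normalised to pre-quench Cy3 and control constructs.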

Data set [2] is described as follows: folding enthalpy; higher = less favourable; fluorescence melt of hairpins on a sequencing array, two-state fit. The following applies: sodium 0.088 M. An outline of the steps:
as §1

As to GACTTACGAAAGTATGTC (((.(((....))).))), the Tm in data set [1] is 47.8 °C. Moreover, the folding enthalpy in data set [2] is -32.9 kcal/mol.
On to GACTTCCGAAAGGACGTC (((.(((....))).))), for which, in data set [1], the Tm is 48.9 °C. In data set [2], the folding enthalpy is -32.3 kcal/mol.
In the same order, the values of GACTTCGGAAACGAAATC ((.((((....)))).)) are 31.9 °C and -22.9 kcal/mol.
For GACTTGCGAAAGCACGTC (((.(((....))).))), in data set [1], the Tm was 52.4 °C. For the same sequence, the folding enthalpy in data set [2] was -23.3 kcal/mol.
In the case of GACTTGGGAAACCAAGTC (((((((....))))))), the Tm in data set [1] is 62.3 °C. The folding enthalpy in data set [2] was -35.8 kcal/mol.
As for GACTTGGGAAACCAGGTC (((.(((....))).))), the Tm in data set [1] is 46.4 °C. Besides, the folding enthalpy in data set [2] was -37 kcal/mol.
For the sequence GACTTTGGAAACAAGGTC (((.(((....))).))), the Tm in data set [1] amounted to 41.8 °C. Besides, the folding enthalpy in data set [2] is -38.1 kcal/mol.
Take GAGAACACGAAAGTGCTC (((..(((....)))))): in data set [1], the Tm came out at 32.9 °C. Further, in data set [2], the folding enthalpy is -15.6 kcal/mol.
On to GAGAACGAAAGTTCTC ((((((....)))))), for which the Tm in data set [1] was 62.4 °C. Moreover, in data set [2], the folding enthalpy is -36 kcal/mol.
In the case of GAGAACGAAAGTTGGCTC ((((((....)))..))), the Tm in data set [1] stood at 30.6 °C. In data set [2], the folding enthalpy was -19.1 kcal/mol.
Regarding GAGAACGAAAGTTGTCTC ((((((....)))..))), in data set [1], the Tm was 43.5 °C. Moreover, in data set [2], the folding enthalpy is -27.2 kcal/mol.
In the case of GAGAACGCGAAAGCGCTC (((..(((....)))))), the Tm in data set [1] came to 39 °C. Besides, the folding enthalpy in data set [2] is -12.2 kcal/mol.
In the same order, the values of GAGAACGGAAACGTTTTC ((.((((....)))).)) are 41.3 °C and -25.3 kcal/mol.
With GAGAAGACGAAAGTCCTC (((..(((....)))))), in data set [1], the Tm came to 31.4 °C. In data set [2], the folding enthalpy was -13.2 kcal/mol.
Take GAGAAGCGAAAGCTCCTC (((.(((....))).))): the Tm in data set [1] came out at 45.1 °C. The folding enthalpy in data set [2] was -21.7 kcal/mol.
As to GAGAAGGAAACTTCTC ((((((....)))))), the Tm in data set [1] amounted to 48.3 °C. In data set [2], the folding enthalpy was -23.3 kcal/mol.
As for GAGAAGGGAAACCCTCTC ((((.((....)).)))), in data set [1], the Tm was 35.6 °C. Besides, the folding enthalpy in data set [2] is -22.8 kcal/mol.
Turning to GAGAAGGGAAACCTTTTC ((.((((....)))).)), the Tm in data set [1] turned out to be 28.8 °C. Also, the folding enthalpy in data set [2] was -28.4 kcal/mol.
In the same order, the values of GAGAATGCGAAAGCACTC (((..(((....)))))) are 32 °C and -9.82 kcal/mol.
In the same order, the values of GAGACAGGAAACCGTCTC (((((.(....).))))) are 46.3 °C and -29.2 kcal/mol.
Take GAGACAGGAAACTGTTTC ((.((((....)))).)): in data set [1], the Tm was 37.9 °C. For the same sequence, the folding enthalpy in data set [2] is -29.1 kcal/mol.
In the same order, the values of GAGACCGAAAGGTCCCTC ((((((....)))..))) are 44.6 °C and -11.1 kcal/mol.
Take GAGACCGAAAGGTGCCTC ((((((....)))..))): the Tm in data set [1] stood at 31.1 °C. Further, the folding enthalpy in data set [2] was -12.7 kcal/mol.
GAGACGGAAACGTCTC ((((((....)))))): the Tm in data set [1] came to 63.3 °C. In addition, in data set [2], the folding enthalpy was -39.8 kcal/mol.
As for GAGACGGGAAACCATCTC ((((.((....)).)))), the Tm in data set [1] amounted to 36.8 °C. Besides, the folding enthalpy in data set [2] was -24.5 kcal/mol.
For GAGAGACGAAAGTCGCTC (((.(((....))).))), in data set [1], the Tm stood at 60.5 °C. In addition, the folding enthalpy in data set [2] was -32.3 kcal/mol.
In the same order, the values of GAGAGAGGAAACTCTCTC (((((((....))))))) are 57.9 °C and -35.4 kcal/mol.
In the same order, the values of GAGAGCGAAAGCTACCTC ((((((....)))..))) are 30.1 °C and -10.4 kcal/mol.
For the sequence GAGAGCGAAAGCTCCCTC ((((((....)))..))), the Tm in data set [1] was found to be 44 °C. Moreover, the folding enthalpy in data set [2] is -10.3 kcal/mol.
With GAGAGCGAAAGCTGCTC ((((((....))).))), in data set [1], the Tm is 47 °C. Moreover, in data set [2], the folding enthalpy was -14 kcal/mol.
As for GAGAGCGAAAGCTTGCTC ((((((....)))..))), in data set [1], the Tm came out at 35.5 °C. In addition, the folding enthalpy in data set [2] is -10.4 kcal/mol.
Turning to GAGAGGGGAAACCTTCTC ((((.((....)).)))), the Tm in data set [1] stood at 40.3 °C. In data set [2], the folding enthalpy was -27.4 kcal/mol.
Turning to GAGAGTCCGAAAGGACTC (((..(((....)))))), in data set [1], the Tm came out at 60.4 °C. The folding enthalpy in data set [2] is -8.55 kcal/mol.
In the same order, the values of GAGAGTGAAAACTCTC ((((((....)))))) are 53.9 °C and -32.1 kcal/mol.
In the same order, the values of GAGAGTGGAAACATTCTC ((((.((....)).)))) are 38.5 °C and -32.6 kcal/mol.
In the same order, the values of GAGAGTGGAAACGTTCTC ((((..(....)..)))) are 33.9 °C and -14.4 kcal/mol.
Take GAGATAGGAAACTGTCTC ((((.((....)).)))): in data set [1], the Tm was determined as 41.3 °C. Besides, the folding enthalpy in data set [2] was -29.5 kcal/mol.
Regarding GAGATCCGAAAGGACCTC (((.(((....))).))), the Tm in data set [1] stood at 47.1 °C. In data set [2], the folding enthalpy is -28.4 kcal/mol.
For GAGATCGCGAAAGCGCTC (((..(((....)))))), the Tm in data set [1] amounted to 33.6 °C. Also, in data set [2], the folding enthalpy is -8.57 kcal/mol.
On to GAGATCGGAAACAATCTC (((((.(....).))))), for which the Tm in data set [1] was 32.5 °C. Moreover, the folding enthalpy in data set [2] was -15.3 kcal/mol.
In the same order, the values of GAGATGGGAAACCATCTC (((((((....))))))) are 60.3 °C and -39.2 kcal/mol.
Consider GAGCAACCGAAAGGTCTC (((..(((....)))))), for which, in data set [1], the Tm stood at 30.1 °C. Also, the folding enthalpy in data set [2] was -13.1 kcal/mol.
As for GAGCAACGAAAGTTACTC (((.(((....))).))), the Tm in data set [1] was determined as 42.9 °C. Also, in data set [2], the folding enthalpy was -26.2 kcal/mol.
For GAGCAAGAAATTGCTC ((((((....)))))), the Tm in data set [1] stood at 54.8 °C. The folding enthalpy in data set [2] is -29.8 kcal/mol.
As to GAGCAAGGAAACTTGCTC (((((((....))))))), in data set [1], the Tm is 63.8 °C. Further, the folding enthalpy in data set [2] was -40.4 kcal/mol.
On to GAGCAAGGAAACTTGTTC ((.((((....)))).)), for which the Tm in data set [1] was found to be 36.2 °C. In data set [2], the folding enthalpy was -26.1 kcal/mol.
For the sequence GAGCACGAAAGTGACCTC ((((((....)))..))), in data set [1], the Tm amounted to 39.6 °C. The folding enthalpy in data set [2] was -15.1 kcal/mol.
In the same order, the values of GAGCACGAAAGTGCCCTC ((((((....)))..))) are 44.3 °C and -9.48 kcal/mol.
In the same order, the values of GAGCACGAAAGTGGCTC ((((((....))).))) are 56.5 °C and -24.2 kcal/mol.
In the same order, the values of GAGCACGAAAGTGTCCTC ((((((....)))..))) are 35.2 °C and -12.9 kcal/mol.
For the sequence GAGCACGGAAACATGCTC (((((.(....).))))), the Tm in data set [1] was 45.4 °C. Also, the folding enthalpy in data set [2] was -35 kcal/mol.
In the same order, the values of GAGCACGGAAACGCGCTC ((((.((....)).)))) are 55.3 °C and -42.9 kcal/mol.
In the same order, the values of GAGCAGGGAAACCCGCTC ((((.((....)).)))) are 51.4 °C and -34.2 kcal/mol.
In the same order, the values of GAGCAGGGAAACTTGCTC (((((.(....).))))) are 49 °C and -32.1 kcal/mol.
On to GAGCATGGAAACACGCTC ((((.((....)).)))), for which the Tm in data set [1] was determined as 44 °C. The folding enthalpy in data set [2] was -35.6 kcal/mol.
For the sequence GAGCCACGAAAGTGTCTC (((.(((....))).))), the Tm in data set [1] turned out to be 50 °C. The folding enthalpy in data set [2] is -29 kcal/mol.
For GAGCCAGGAAACTGGTTC ((.((((....)))).)), the Tm in data set [1] amounted to 49.4 °C. Further, in data set [2], the folding enthalpy is -29.9 kcal/mol.
In the same order, the values of GAGCCCGAAAGGGGACTC ((((((....)))..))) are 47.8 °C and -18.9 kcal/mol.
In the case of GAGCCCGAAAGGGGCCTC ((((((....)))..))), the Tm in data set [1] was found to be 49.9 °C. The folding enthalpy in data set [2] is -13.5 kcal/mol.
As for GAGCCCGAAAGGGTGCTC ((((((....)))..))), the Tm in data set [1] came out at 52.1 °C. The folding enthalpy in data set [2] is -18.6 kcal/mol.
In the same order, the values of GAGCCCGGAAACAGGCTC (((((.(....).))))) are 51.5 °C and -39.4 kcal/mol.
With GAGCCGGGAAACCGGCCC (.(((((....))))).), in data set [1], the Tm is 48.2 °C. Further, the folding enthalpy in data set [2] was -9.15 kcal/mol.
Regarding GAGCCTGGAAACGGGCTC (((((.(....).))))), in data set [1], the Tm is 58.9 °C. For the same sequence, in data set [2], the folding enthalpy is -47.8 kcal/mol.
In the case of GAGCGACGAAAGTCCCTC (((.(((....))).))), in data set [1], the Tm worked out at 43.6 °C. Further, in data set [2], the folding enthalpy was -16.1 kcal/mol.
Regarding GAGCGACGAAAGTCCTC (((.(((....)))))), in data set [1], the Tm worked out at 48.3 °C. Besides, the folding enthalpy in data set [2] is -17.1 kcal/mol.
Take GAGCGAGGAAACTCACTC (((.(((....))).))): the Tm in data set [1] amounted to 42.1 °C. Also, the folding enthalpy in data set [2] was -31 kcal/mol.
Take GAGCGCGAAAGCGGCCTC ((((((....)))..))): the Tm in data set [1] turned out to be 51.1 °C. Also, the folding enthalpy in data set [2] was -11.7 kcal/mol.
GAGCGCGAAAGCGTCTC ((((((....))).))): the Tm in data set [1] came to 61.5 °C. For the same sequence, the folding enthalpy in data set [2] was -21.2 kcal/mol.
In the case of GAGCGCGCGAAAGCGCTC (((..(((....)))))), the Tm in data set [1] amounted to 64.6 °C. Also, the folding enthalpy in data set [2] is -12.4 kcal/mol.
As to GAGCGCGGAAACGCGCCC (.(((((....))))).), in data set [1], the Tm is 59.7 °C. Besides, the folding enthalpy in data set [2] was -5.64 kcal/mol.
In the same order, the values of GAGCGGAAACGCTC (((((....))))) are 69.1 °C and -27.4 kcal/mol.
For the sequence GAGCGGCCGAAAGGCCTC (((..(((....)))))), the Tm in data set [1] turned out to be 28 °C. Besides, the folding enthalpy in data set [2] is -6.54 kcal/mol.
In the same order, the values of GAGCGGGGAAACCCGCCC (.(((((....))))).) are 45.1 °C and -8.26 kcal/mol.
